The text below walks through data of ChEMBL document CHEMBL1128230, “5'-[4-(Pivaloyloxy)-1,3,2-dioxaphosphorinan-2-yl]-2'-deoxy-5-fluorouridine: a membrane-permeating prodrug of 5-fluoro-2'-deoxyuridylic acid (FdUMP)” (J Med Chem, 1995).

The subject of test [1] is Mus musculus. Description: Percentage increase in life span of treated mice implanted intraperitoneally with P-388 leukemia sensitive cells compared with controls for a dose of 100 mg/kg. Format: functional. The following applies: P388, ip, route intraperitoneal. In short, it runs like this:
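Male BDF1 mice (six per group, about 22 g) inoculated ip with 1 × 10^6 P-388/0 leukemia cells on day 0. Drugs given ip daily for 5 consecutive days starting 24 h after implantation, in 0.9% saline or Emulphor 620 vehicle. Animals followed until death. %ILS = (T/C − 1) × 100 from median survival of treated versus saline-treated controls.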

The subject of test [2] is Mus musculus. As to the kind of experiment: Median survival time of […] implanted intraperitoneally with P-388 leukemia sensitive cells for a dose of 100 mg/kg. It counts as functional. Conditions: route intraperitoneal.
The subject of test [3] is Mus musculus. As to the kind of experiment: Percentage increase in life span of treated mice implanted intraperitoneally with P-388 leukemia resistant cells compared with controls for a dose of 100 mg/kg. It counts as functional. Conditions: P388, ip, route intraperitoneal. In short, it runs like this: (§1)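 Male BDF1 mice (six per group, average 22 g) inoculated ip with 1 × 10^6 P-388 cells, wild-type or FU-resistant subline, on day 0. Drugs given ip daily for 5 consecutive days starting 24 h after implantation, in 0.9% saline or Emulphor 620 vehicle; followed until death. Median survival of treated (T) vs saline controls (C); % ILS = (T/C − 1) × 100; body weight change recorded.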

Test [4] concerns Mus musculus. As to the kind of experiment: Median survival time of […] implanted intraperitoneally with P-388 leukemia resistant cells for a dose of 100 mg/kg. It counts as functional. The following applies: route intraperitoneal.
For test [5], the system named is Mus musculus. Description: Average percentage weight change on day 5 in mice implanted intraperitoneally with P-388 leukemia sensitive cells for a dose of 100 mg/kg. Format: functional. The following applies: route intraperitoneal. Summed up: (§2)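 Male BDF1 mice, six per group, average weight 22 g; 1 × 10^6 P-388 cells (FU-sensitive P-388/0 or FU-resistant P-388/FU) inoculated ip on day 0. Dosing ip daily for 5 consecutive days starting 24 h after implantation. Saline vehicle for FU and FUdR; Emulphor 620 formulation for the prodrug. Followed until death. % ILS = (T/C − 1) × 100 from median survival versus saline-treated controls.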

For test [6], the system named is Mus musculus. Description: Average percentage weight change on day 5 in mice implanted intraperitoneally with P-388 leukemia resistant cells for a dose of 100 mg/kg. It counts as functional. Conditions: route intraperitoneal. In short, it runs like this:
as §2

For test [7], the system named is Mus musculus. As to the kind of experiment: Percentage increase in life span of treated mice implanted intraperitoneally with P-388 leukemia sensitive cells compared with controls at a dose of 100 mg/kg. It counts as functional. Conditions: P388, ip, route intraperitoneal. Summed up:
as §1

Test [8] concerns Mus musculus. As to the kind of experiment: Percentage increase in life span of treated mice implanted intraperitoneally with P-388 leukemia sensitive cells compared with controls at a dose of 150 mg/kg. It counts as functional. Conditions: P388, ip, route intraperitoneal. Summed up: as §1
Test [9] deals with Mus musculus. Description: Percentage increase in life span of treated mice implanted intraperitoneally with P-388 leukemia sensitive cells compared with controls at a dose of 67 mg/kg. Format: functional. Conditions: P388, ip, route intraperitoneal. In short, it runs like this:
as §1

Test [10] relates to Mus musculus. As to the kind of experiment: Median survival time of […] implanted intraperitoneally with P-388 leukemia sensitive cells at a dose of 100 mg/kg. Format: functional. Conditions: route intraperitoneal.
The subject of test [11] is Mus musculus. As to the kind of experiment: Median survival time of 15 mice implanted intraperitoneally with P-388 leukemia sensitive cells at a dose of 150 mg/kg. Format: functional. Conditions: route intraperitoneal.
In test [12] the test system is Mus musculus. As to the kind of experiment: Median survival time of 15 mice implanted intraperitoneally with P-388 leukemia sensitive cells at a dose of 67 mg/kg. It counts as functional. The following applies: route intraperitoneal.
Test [13] relates to Mus musculus. Description: Percentage increase in life span of treated mice implanted intraperitoneally with P-388 leukemia resistant cells compared with controls at a dose of 100 mg/kg. It counts as functional. The following applies: P388, ip, route intraperitoneal. In short, it runs like this:
as §1

Test [14] deals with Mus musculus. As to the kind of experiment: Percentage increase in life span of treated mice implanted intraperitoneally with P-388 leukemia resistant cells compared with controls at a dose of 150 mg/kg. Format: functional. Conditions: P388, ip, route intraperitoneal. Summed up: as §1
The test system of test [15] is Mus musculus. As to the kind of experiment: Median survival time of […] implanted intraperitoneally with P-388 leukemia resistant cells at a dose of 100 mg/kg. Format: functional. Conditions: route intraperitoneal.
Test [16] has as its system Mus musculus. Description: Median survival time of […] implanted intraperitoneally with P-388 leukemia resistant cells at a dose of 150 mg/kg. Format: functional. Conditions: route intraperitoneal.
The test system of test [17] is Mus musculus. Description: Median survival time of […] implanted intraperitoneally with P-388 leukemia resistant cells at a dose of 67 mg/kg. Conditions: route intraperitoneal. Format: functional.
Test [18] concerns Mus musculus. Description: Average percentage weight change on day 5 in mice implanted intraperitoneally with P-388 leukemia sensitive cells at a dose of 150 mg/kg. It counts as functional. The following applies: route intraperitoneal. Summed up: as §2
Test [19] relates to Mus musculus. As to the kind of experiment: Average percentage weight change on day 5 in mice implanted intraperitoneally with P-388 leukemia sensitive cells at a dose of 67 mg/kg. Format: functional. Conditions: route intraperitoneal. Summed up: as §2
Test [20] has as its system Mus musculus. As to the kind of experiment: Average percentage weight change on day 5 in mice implanted intraperitoneally with P-388 leukemia resistant cells at a dose of 100 mg/kg. Format: functional. The following applies: route intraperitoneal. Summed up:
as §2

For test [21], the system named is Mus musculus. As to the kind of experiment: Average percentage weight change on day 5 in mice implanted intraperitoneally with P-388 leukemia resistant cells at a dose of 150 mg/kg. It counts as functional. Conditions: route intraperitoneal. Summed up: as §2
Test [22] has as its system Mus musculus. As to the kind of experiment: Average percentage weight change on day 5 in mice implanted intraperitoneally with P-388 leukemia resistant cells at a dose of 67 mg/kg. Conditions: route intraperitoneal. Format: functional. Summed up:
as §2

Test [23] deals with Mus musculus. As to the kind of experiment: Average percentage weight change on day 5 in mice implanted intraperitoneally with P-388 leukemia sensitive cells at a dose of 100 mg/kg at a dose of 100 mg/kg. It counts as functional. Summed up: as §2
Test [24] relates to Mus musculus. Description: Percentage increase in life span of treated mice implanted intraperitoneally with P-388 leukemia resistant cells compared with controls at a dose of 67 mg/kg. Format: functional. The following applies: P388, ip, route intraperitoneal. Summed up:
as §1

The test system of test [25] is CHO. Description: Growth inhibitory activity against CHO cells in culture. Format: functional, cell-based. Conditions: Cricetulus griseus. Summed up:
(§3)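 CHO cells and FU-resistant CHO subline plated at about 200 cells per 35-mm dish and cloned with drug at 0, 0.5, 1.5, 5, 10, 50 and 100 µM for 7 days at 37 °C in humidified CO2. Clones fixed in 10% formaldehyde and stained with 0.1% crystal violet. Minimum inhibitory concentration is the lowest concentration giving colonies of fewer than 50 cells.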

Test [26] concerns CHO-FU. As to the kind of experiment: Growth inhibitory activity against CHO/FU cells in culture. Format: functional, cell-based. Conditions: Cricetulus griseus. In short, it runs like this: as §3
Test [27] deals with Mus musculus. Description: Percentage increase in life span of treated mice implanted intraperitoneally with P-388 leukemia sensitive cells compared with controls at a dose of 20 mg/kg. Format: functional. The following applies: P388, ip, route intraperitoneal. In short, it runs like this: as §1
The subject of test [28] is Mus musculus. As to the kind of experiment: Percentage increase in life span of treated mice implanted intraperitoneally with P-388 leukemia sensitive cells compared with controls at a dose of 30 mg/kg. Format: functional. Conditions: P388, ip, route intraperitoneal. In short, it runs like this: as §1
In test [29] the test system is Mus musculus. As to the kind of experiment: Median survival time of 15 mice implanted intraperitoneally with P-388 leukemia sensitive cells at a dose of 20 mg/kg. The following applies: route intraperitoneal. Format: functional.
The test system of test [30] is Mus musculus. As to the kind of experiment: Median survival time of 15 mice implanted intraperitoneally with P-388 leukemia sensitive cells at a dose of 30 mg/kg. It counts as functional. Conditions: route intraperitoneal. In short, it runs like this:
as §1

Test [31] concerns Mus musculus. Description: Percentage increase in life span of treated mice implanted intraperitoneally with P-388 leukemia resistant cells compared with controls at a dose of 20 mg/kg. Format: functional. The following applies: P388, ip, route intraperitoneal. In short, it runs like this:
as §1

For test [32], the system named is Mus musculus. As to the kind of experiment: Percentage increase in life span of treated mice implanted intraperitoneally with P-388 leukemia resistant cells compared with controls at a dose of 30 mg/kg. Format: functional. The following applies: P388, ip, route intraperitoneal. Summed up:
as §1

Test [33] relates to Mus musculus. Description: Percentage increase in life span of treated mice implanted intraperitoneally with P-388 leukemia resistant cells compared with controls at a dose of 40 mg/kg. It counts as functional. Conditions: P388, ip, route intraperitoneal. Summed up:
as §1

In test [34] the test system is Mus musculus. Description: Median survival time of 15 mice implanted intraperitoneally with P-388 leukemia resistant cells at a dose of 20 mg/kg. Format: functional. The following applies: route intraperitoneal.
The test system of test [35] is Mus musculus. Description: Median survival time of 15 mice implanted intraperitoneally with P-388 leukemia resistant cells at a dose of 30 mg/kg. Conditions: route intraperitoneal. Format: functional.
The subject of test [36] is Mus musculus. As to the kind of experiment: Median survival time of 15 mice implanted intraperitoneally with P-388 leukemia resistant cells at a dose of 40 mg/kg. It counts as functional. Conditions: route intraperitoneal.
Test [37] has as its system Mus musculus. Description: Average percentage weight change on day 5 in mice implanted intraperitoneally with P-388 leukemia sensitive cells at a dose of 20 mg/kg. Format: functional. The following applies: route intraperitoneal. In short, it runs like this: as §1
Test [38] concerns Mus musculus. As to the kind of experiment: Average percentage weight change on day 5 in mice implanted intraperitoneally with P-388 leukemia sensitive cells at a dose of 30 mg/kg. Format: functional. The following applies: route intraperitoneal. In short, it runs like this:
as §1

For test [39], the system named is Mus musculus. As to the kind of experiment: Average percentage weight change on day 5 in mice implanted intraperitoneally with P-388 leukemia resistant cells at a dose of 20 mg/kg. Format: functional. The following applies: route intraperitoneal. Summed up:
as §1

Test [40] concerns Mus musculus. As to the kind of experiment: Average percentage weight change on day 5 in mice implanted intraperitoneally with P-388 leukemia resistant cells at a dose of 30 mg/kg. Format: functional. The following applies: route intraperitoneal. In short, it runs like this:
as §1

Test [41] concerns Mus musculus. As to the kind of experiment: Average percentage weight change on day 5 in mice implanted intraperitoneally with P-388 leukemia resistant cells at a dose of 40 mg/kg. It counts as functional. The following applies: route intraperitoneal. In short, it runs like this: as §1

For `O=S(=O)([O-])CCS.[Na+]` [MESNA], the ILS at 100 mg/kg in test [1] and in test [3] was 0% in each case. In addition, the MST in test [2] and in test [4] was 11 days throughout. The Weight change was 10% in [5] and 12% in [6].

As to `O=c1[nH]c(=O)n([C@H]2C[C@H](O)[C@@H](CO)O2)cc1F` [FLOXURIDINE], the ILS at 100 mg/kg was found to be 73% in test [7] and 18% in [13]. Also, the ILS at 150 mg/kg is 82% in test [8] and 18% in test [14]. For the same molecule, the ILS at 67 mg/kg in test [9] was 45%; in test [24], 9%. The MST came out at 19 days in test [10]; 20 days in [11]; 16 days in test [12]; 13 days in [15]; 13 days in test [16]; 12 days in [17]. Besides, the Weight change in [18] is recorded as -5%; in test [19], -2%; in [20], -10%; in test [21] it was -10%; in test [22], -6%; in [23], -4%.

As to `C=CC=O` [ACROLEIN], the half-inhibitory concentration (IC50) in [25] and in [26] was 50 µM each time.

As for `O=c1[nH]cc(F)c(=O)[nH]1` [FLUOROURACIL], the concentration for half-maximal inhibition (IC50) in test [25] is 5 µM; in test [26], 100 µM. Moreover, the ILS at 20 mg/kg in test [27] is 45%; in [31], -9%. The ILS at 30 mg/kg is 55% in [28] and -18% in test [32]. Further, the MST is 16 days in [29]; 17 days in [30]; 10 days in test [34]; 9 days in test [35]; 9 days in test [36]. In [33], the ILS at 40 mg/kg is -18%. Besides, the Weight change in test [37] is on record as -5%; in test [38], -15%; in test [39], -6%; in test [40], -15%; in test [41], -18%.
